In the EternaBench riboswitch data:

Tested on: MS2 coat protein
Experiment: apparent Kd, MS2 coat protein; higher = weaker binding; RNA-MaP array; FMN 200 µM where present
Procedure, shortened: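 Designs were transcribed by stalled E. coli RNA polymerase on Illumina sequencing-chip clusters. They were titrated with SNAP-549-labelled MS2 coat protein from 0.7 or 1.5 nM, doubling to 3 µM, in 100 mM Tris-HCl pH 7.5, 80 mM KCl, 4 mM MgCl2, BSA, DTT, yeast tRNA and Tween-20, without and then with constant ligand. The apparent Kd is the median of filtered per-cluster fits after normalisation of green signal to red-channel RNA signal and control-cluster median Fmax.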

[1] = designed as: ON switch for flavin mononucleotide, no ligand
[2] = ligand present: flavin mononucleotide, designed as: ON switch for flavin mononucleotide
[3] = designed as: OFF switch for flavin mononucleotide, no ligand
[4] = ligand present: flavin mononucleotide, designed as: OFF switch for flavin mononucleotide

| Sequence | apparent Kd [1] [µM] | apparent Kd [2] [µM] | apparent Kd [3] [µM] | apparent Kd [4] [µM] |
| --- | --- | --- | --- | --- |
| CCUAAGGAGACAGGAUAUAGCGUGGUGGCCGGGCUCCCACGGCGAGCGGCGCUAGAAGGGUCACUACAUGAGGAUCACCCAUGU | 0.0112 | 0.0116 |  |  |
| CCAUGCAUAGCGAUAUGAUCGAGAGAUCAUGUCGCUAAAUUUAGAAGGACAUGAGGAUCACCCAUGUAGGAUAUGGGAGCAUGU | 0.222 | 0.0497 |  |  |
| GUCGGAAACGACAAAGUAGCAUAGGAGGAUAUUCAUUAAAACAUGAGGAUCACCCAUGUAAAUUGGGAGAAGGCCUAUGCUACA | 0.0178 | 0.00526 |  |  |
| UAUUUACAUGAGGAUCACCCAUGUCAGGAUAUGCUUCUAUCGUCGAAAGACGAUAGUUGCAGAAGGGACAAUAU |  |  | 0.0586 | 0.106 |
| CUUUAACACCAGAAGGACAUGAGGAUCACCCAUGUAGGAUAUGGGACUCCUAGUAGGCAUAUUGUGCUUCCGGUAGGACAAGGA | 0.478 | 0.0622 |  |  |
| UUCAAAUUCGUAGGAUAUGUAUAUAAUUUCUACAUGAGGAUCACCCAUGUUACCAUUUUUUAGUGACAGAAGGACGUAAUCUAA | 0.211 | 0.0476 |  |  |
| AAGUCACGAAUAAUAAUAAGAUCUACAUGAGGAUCACCCAUGUAGGAUAUGCAGUGGAAUACACUGCAGAAGGACAUACGUGAC |  |  | 0.0141 | 0.0167 |
| AUUUUCCUGGCAGGAUAUCUUACACAUGAGGAUCACCCAUGUACAAAAGUGGGAGAAGGGUCGUGGAGGUGUAUAGUCGAAUAG | 0.0792 | 0.0361 |  |  |
| GGAGCUCACAUGAACAUGAGGAUCACCCAUGUAACUAGACAUGAGGAUAUGGAUCCUAAUUGGAUCCAGAAGGCAUGGAGCUCC | 0.161 | 0.0279 |  |  |
| GCCAUCAUAUGAGGAUAUGACACCGAAACGGUGUCAGAAGGCAUGUCGAUAGACAUGAGGAUCACCCAUGUAUAAAUGAUGGCA | 0.78 | 0.118 |  |  |
| GCGAAGAACGAGAAGGCCACUACAUGAGGAUCACCCAUGUCGUGGAGUAUUGGAGGAUAUCGUUCGGCGUCUCAUGAGGACAUA |  |  | 0.00495 | 0.00522 |
| CAAUUUAUAACAGGAUAUGUAAUUCAAUAGAAAAUAGAAGGGUUUUAUACAUGAGGAUCACCCAUGUCAUGUAUCAUAAUUACC |  |  | 0.143 | 0.122 |
| UUUCAGUCAGGAUAUCGUUAAUUUAAUUGUUUGUAUUAGUUCGAGAAGGGACAUGAGGAUCACCCAUGUACUUU |  |  | 0.0243 | 0.0255 |
| GCACCUUUAUUUGAACCGAUACGAACAUGAGGAUCACCCAUGUAGGAUAUGCUAAAAGUUGUGUUGCAGAAGGACAUUUAGUGC |  |  | 0.00936 | 0.00898 |
| UGAUCGAGAGAUCUUAGAUUCUGCAAGGAUAUGCAGGAGUUGCGCUUUACAUGAGGAUCACCCAUGUAGAAGGUGUAGAGUCUA |  |  | 0.00662 | 0.00808 |
| UCCUGGCGAGGAUAUACAAAGUUUUUUACGUUUUGUUACGAACAUGAGGAUCACCCAUGUAGAAGGUGCUGCUG |  |  | 0.0622 | 0.0581 |
| GUCGGAAACGACAAACGUAGCAUACGAGAAGGCUGAUCCACGACAUGAGGAUCACCCAUGUAGUUAGAGGAUAUUGGAUGCUAC | 0.0547 | 0.0113 |  |  |
| UGAGAUCGGGCAGGAUAUCGACAUGAGGAUCACCCAUGUGGGUUAUACUUCCCGCAUGGCUGUGGCGAGAAGGGCCCGGACCAU |  |  | 0.395 | 0.0831 |
| UUUUUAAAUAUAGGAUAUGGAAACAUGAGGAUCACCCAUGUAUGAUAAGAUAAAUUAUGAUAUAGCCAGAAGGAUAUUAUUUUU | 0.0321 | 0.0297 |  |  |
| GGAUAGGACAGAGGAUAUACAUGCUAGAGAUACUAGCAAAAUUUCCUCACAUGAGGAUCACCCAUGUAGAAGGCUGUCCUAUCG |  |  | 0.0285 | 0.673 |
| AAUAACAGAGGAUAUACUGUUUUAUGUGUUUGUUGUUUUGAACAUGAGGAUCACCCAUGUAGAAGGCUGAAUGA |  |  | 0.0281 | 0.0259 |
| CUGACGUCAGGAUAUCUGAUGUCUAACUUCGGUUAGACAUCAGAGAAGGGACAUGAGGAUCACCCAUGUCAGAG |  |  | 0.0287 | 0.0231 |
| CAAGUGCCGGAAGGAUAUCAGCGAUGUCACGCUUGAGAAGGUCUGUGCACAUGAGGAUCACCCAUGUCCGCCAGACUCCUUAAC |  |  | 0.00998 | 0.00849 |
